Experiment [1] has as its system HT-29. As to the kind of experiment: Induction of apoptosis in human HT-29 cells assessed as necrotic cells at 1000 nM after 48 hrs by Annexin V-FITC staining-based flow cytometric analysis (reference value: 2 +/- 6%). The class given is functional. (Flow cytometry measures light scatter and fluorescence of single cells or particles in a stream.)
Experiment [2] relates to HT-29. In words: Induction of apoptosis in human HT-29 cells assessed as viable cells at 1000 nM after 48 hrs by Annexin V-FITC staining-based flow cytometric analysis (reference value: 82 +/- 1%). The class given is functional. To be noted: HT-29, 48 h, read-out: Activity.
The test system of experiment [3] is HT-29. As to the kind of experiment: Antiproliferative activity against human HT-29 cells after 2 days by MTT assay. To be noted: HT-29, 48 h. The class given is functional, cell-based. The procedure, abridged: (§1)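 Cells (5×10^3 per well) in DMEM with 10% FBS, glucose, glutamine and antibiotics were exposed to serial dilutions (stocks in DMSO) for 2 days at 37 °C, 5% CO2. MTT was added for 3 h, formazan was dissolved in DMSO and absorbance read at 490 nm. Viability was taken as % of untreated cells. IC50 was read graphically from three independent experiments.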
On the technique in general: Formazan colour is commonly taken as a measure of viable cells.

A further experiment concerns HEK293. In words: Antiproliferative activity against human HEK293 cells after 2 days by MTT assay. The class given is cell-based. Particulars: HEK293, 48 h. The procedure, abridged:
as §1

The subject of a further experiment is MCF7. In words: Antiproliferative activity against human MCF7 cells after 2 days by MTT assay. The class given is functional, cell-based. Particulars: MCF7, 48 h. The procedure, abridged: as §1
For experiment [4], the system named is HT-29. In words: Induction of apoptosis in human HT-29 cells assessed as apoptotic cells at 1000 nM after 48 hrs by Annexin V-FITC staining-based flow cytometric analysis (reference value: 13 +/- 3%). The class given is functional.
A further experiment deals with HeLa. In words: Antiproliferative activity against human HeLa cells after 2 days by MTT assay. Particulars: 48 h. The class given is functional, cell-based. The procedure, abridged:
as §1

Experiment [5] has as its system HT-29. As to the kind of experiment: Induction of apoptosis in human HT-29 cells assessed as viable cells at 0.5 nM after 48 hrs by Annexin V-FITC staining-based flow cytometric analysis (reference value: 82 +/- 1%). The class given is functional. Particulars: HT-29, 48 h, read-out: Activity.
The subject of experiment [6] is HT-29. As to the kind of experiment: Effect on hTERT gene expression in human HT-29 cells assessed as hTERT level at 0.5 nM after 48 hrs by RT-qPCR analysis. The class given is functional. The procedure, abridged:
(§2)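 HT-29 cells at 70–80% confluence were seeded at 1.5×10^5 per well and left 24 h, then treated 48 h, with DMSO as control. Total RNA was extracted and VEGF-A, c-Myc and hTERT were quantified by TaqMan qPCR, normalized to β-actin and to living cell number. Results are % expression versus control, at least three measurements.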
For orientation: In qPCR the cycle at which signal appears reflects the starting amount.

Experiment [7] deals with HT-29. As to the kind of experiment: Effect on c-MYC gene expression in human HT-29 cells assessed as c-MYC level at 0.5 nM after 48 hrs by RT-qPCR analysis. The class given is functional. The procedure, abridged: as §2
Experiment [8] deals with HT-29. As to the kind of experiment: Induction of apoptosis in human HT-29 cells assessed as apoptotic cells at 0.5 nM after 48 hrs by Annexin V-FITC staining-based flow cytometric analysis (reference value: 13 +/- 3%). The class given is functional.
The test system of experiment [9] is HT-29. In words: Induction of apoptosis in human HT-29 cells assessed as necrotic cells at 0.5 nM after 48 hrs by Annexin V-FITC staining-based flow cytometric analysis (reference value: 2 +/- 6%). The class given is functional.
Experiment [10] has as its system HT-29. In words: Effect on VEGF protein expression in human HT-29 cells assessed as secreted VEGF level in culture media at 0.5 nM after 48 hrs by ELISA.
Experiment [11] concerns HT-29. In words: Effect on c-MYC protein expression in human HT-29 cells assessed as c-MYC level at 0.5 nM after 48 hrs by ELISA. The class given is functional. The procedure, abridged: (§3)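 HT-29 cells (1.5×10^5 per well, 24 h pre-culture) were treated 48 h and washed in PBS. They were lysed in Tris pH 7.4 buffer with detergents, phosphatase inhibitors, PMSF and protease inhibitors. Lysates were adjusted to 200 µg/mL protein (Bradford) and total c-Myc or VEGFR-2 was measured by sandwich ELISA kit. Values are % of DMSO control, ≥3 measurements.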

Experiment [12] deals with HT-29. As to the kind of experiment: Effect on VEGF gene expression in human HT-29 cells assessed as VEGF level at 0.5 nM after 48 hrs by RT-qPCR analysis. The class given is functional. The procedure, abridged:
as §2

The test system of experiment [13] is HT-29. In words: Effect on VEGFR2 protein expression in human HT-29 cells assessed as VEGFR2 level at 0.5 nM after 48 hrs by ELISA. The class given is functional. The procedure, abridged: as §3
The subject of experiment [14] is HT-29. In words: Induction of apoptosis in human HT-29 cells assessed as necrotic cells at 2000 nM after 48 hrs by Annexin V-FITC staining-based flow cytometric analysis (reference value: 2 +/- 6%). The class given is functional.
Experiment [15] relates to HT-29. As to the kind of experiment: Induction of apoptosis in human HT-29 cells assessed as apoptotic cells at 2000 nM after 48 hrs by Annexin V-FITC staining-based flow cytometric analysis (reference value: 13 +/- 3%). The class given is functional.
Experiment [16] has as its system HT-29. In words: Induction of apoptosis in human HT-29 cells assessed as viable cells at 2000 nM after 48 hrs by Annexin V-FITC staining-based flow cytometric analysis (reference value: 82 +/- 1%). The class given is functional. Particulars: HT-29, 48 h, read-out: Activity.
The subject of experiment [17] is HT-29. As to the kind of experiment: Induction of apoptosis in human HT-29 cells assessed as necrotic cells at 15 nM after 48 hrs by Annexin V-FITC staining-based flow cytometric analysis (reference value: 2 +/- 6%). The class given is functional.
For experiment [18], the system named is HT-29. In words: Induction of apoptosis in human HT-29 cells assessed as apoptotic cells at 15 nM after 48 hrs by Annexin V-FITC staining-based flow cytometric analysis (reference value: 13 +/- 3%). The class given is functional.
The subject of experiment [19] is HT-29. In words: Effect on hTERT gene expression in human HT-29 cells assessed as hTERT level at 15 nM after 48 hrs by RT-qPCR analysis. The class given is functional. The procedure, abridged:
as §2

The test system of experiment [20] is HT-29. In words: Effect on VEGF protein expression in human HT-29 cells assessed as secreted VEGF level in culture media at 15 nM after 48 hrs by ELISA.
In experiment [21] the test system is HT-29. In words: Effect on c-MYC gene expression in human HT-29 cells assessed as c-MYC level at 15 nM after 48 hrs by RT-qPCR analysis. The class given is functional. The procedure, abridged:
as §2

Experiment [22] has as its system HT-29. In words: Induction of apoptosis in human HT-29 cells assessed as viable cells at 15 nM after 48 hrs by Annexin V-FITC staining-based flow cytometric analysis (reference value: 82 +/- 1%). The class given is functional. To be noted: HT-29, 48 h, read-out: Activity.
Experiment [23] concerns HT-29. In words: Effect on VEGFR2 protein expression in human HT-29 cells assessed as VEGFR2 level at 15 nM after 48 hrs by ELISA. The class given is functional. The procedure, abridged:
as §3

Experiment [24] deals with HT-29. As to the kind of experiment: Effect on VEGF gene expression in human HT-29 cells assessed as VEGF level at 15 nM after 48 hrs by RT-qPCR analysis. The class given is functional. The procedure, abridged: as §2
Experiment [25] relates to HT-29. As to the kind of experiment: Effect on c-MYC protein expression in human HT-29 cells assessed as c-MYC level at 15 nM after 48 hrs by ELISA. The class given is functional. The procedure, abridged: as §3

The term IC50 denotes the midpoint of a concentration-inhibition curve. Read a low IC50 as inhibition by little substance. For `COc1ccccc1NC(=O)N[C@H]1CCc2cc(OC)c(OC)c(OC)c2-c2ccc(OC)c(=O)cc21`, the Activity with HT-29 [1] is 1%; with HT-29 [4], 44%. For the same molecule, the viability at 1 µM in the experiment on HT-29 [2] is 55%. The IC50 in the experiment with HT-29 [3] was determined as 1200 nM; with HEK293, 1200 nM; with MCF7 it was 1200 nM; in the experiment with HeLa it was 1400 nM.

On to `COc1cc2c(c(OC)c1OC)-c1ccc(OC)c(=O)cc1[C@@H](NC(=O)Nc1ccccc1Cl)CC2`, for which, in the experiment with HT-29 [5], the viability at 0.0005 µM was found to be 58%. For the same molecule, the Activity is reported as 46% in the experiment with HT-29 [6]; 25% in the experiment with HT-29 [7]; 41% in the experiment on HT-29 [8]; 1% in the experiment on HT-29 [9]; 34% in the experiment with HT-29 [10]; 51% in the experiment on HT-29 [11]. Moreover, the Activity in the experiment on HT-29 [12] stood at 30%; with HT-29 [13], 38%. In addition, the IC50 in the experiment on HT-29 [3] is 0.8 nM; in the experiment on HEK293, 0.7 nM; with MCF7, 1.3 nM; with HeLa, 1.2 nM.

Regarding `COc1cc2c(c(OC)c1OC)-c1ccc(OC)c(=O)cc1[C@@H](NC(=O)Nc1ccc(C)cc1Cl)CC2`, the Activity with HT-29 [6] was determined as 80%; with HT-29 [14], 1%; with HT-29 [7] it was 85%; in the experiment on HT-29 [15], 33%; in the experiment on HT-29 [10], 75%; in the experiment with HT-29 [11], 112%. In addition, the Activity worked out at 70% with HT-29 [12] and 45% in the experiment with HT-29 [13]. In addition, the IC50 turned out to be 0.71 nM with HT-29 [3], 3 nM with HEK293, 0.9 nM in the experiment on MCF7 and 3 nM with HeLa. In addition, the viability at 2 µM with HT-29 [16] came to 66%.

Take `COc1cc2c(c(OC)c1OC)-c1ccc(OC)c(=O)cc1[C@@H](NC(=O)Nc1c(F)cccc1F)CC2`: the Activity is reported as 1% in the experiment on HT-29 [17]; 12% in the experiment on HT-29 [18]; 36% in the experiment on HT-29 [19]; 11% in the experiment with HT-29 [20]; 88% in the experiment with HT-29 [21]; 35% in the experiment with HT-29 [23]. Moreover, the Activity with HT-29 [24] is reported as 38%; in the experiment on HT-29 [25] it was 42%. The IC50 was 25 nM in the experiment with HT-29 [3], 46 nM with HEK293, 42 nM in the experiment on MCF7 and 18 nM in the experiment with HeLa. In addition, the viability at 0.015 µM in the experiment on HT-29 [22] amounted to 87%.

(Values after ChEMBL document CHEMBL4229380, “Arylureas derived from colchicine: Enhancement of colchicine oncogene downregulation activity” (Eur J Med Chem, 2018).)
